# From ChEMBL document CHEMBL1123379, “Cardiotonic agents. 2. Synthesis and structure-activity relationships in a new class of 6-, 7-, and 8-pyridyl-2(1H)-quinolone derivatives” (1986)
# Experiments:
# Cavia porcellus [1] = species on record: Cavia porcellus; assay: Intrinsic activity calculated as the ratio of the maximum response to the compound to the maximum response to isoprenaline.; assay type: functional
# Cavia porcellus [2] = species on record: Cavia porcellus; assay: Positive inotropic effect in isolated left guinea pig atria.; assay type: functional; conditions: read-out: ED50 (the source's name)
# Outline: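 Isolated left atria from guinea pigs of either sex (300–800 g), reserpine-pretreated (5 mg/kg ip) 24 h before death. Atria paced electrically at 2.5 Hz, 5 ms square pulses, voltage 50% above threshold; bath contained phentolamine 3.15×10^-4 mM. Isoprenaline dose-response curve run first to validate each preparation. Positive inotropy from dose-response curves; ED50 (mol·L⁻¹, dose giving 50% of maximum effect) by Ariens–Van Rossum method.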
Compound,EC50 (Cavia porcellus [2]),Intrinsic activity (Cavia porcellus [1])
Oc1ccc2cc(-c3ccncc3)cc(Cl)c2n1,0.38 µM,0.78
Oc1ccc2cc(-c3ccncc3)ccc2n1,2.5 µM,0.45
Oc1ccc2cccc(-c3cccnc3)c2n1,140 µM,0.41
Nc1cc(Cl)c2nc(O)ccc2c1,100 µM,0.54
Oc1ccc2cc(-c3ccccn3)cc(O)c2n1,19 µM,0.51
Oc1ccc2cc(-c3ccccn3)ccc2n1,15 µM,0.67
COc1cc(-c2ccccn2)cc2ccc(O)nc12,9.2 µM,0.72
Cc1[nH]c(=O)c(C#N)cc1-c1ccncc1 [MILRINONE],14 µM,0.67
Oc1ccc2cc(-c3ccccn3)cc(Cl)c2n1,2.05 µM,0.75
CC(C)NCC(O)c1ccc(O)c(O)c1 (configuration not stated) [ISOPROTERENOL],–,1
Cc1cc(C)c(-c2ccc3nc(O)ccc3c2)c(C)n1,1.05 µM,0.38
c1cncc(-c2ccc3nc(OCCN4CCOCC4)ccc3c2)c1,15 µM,0.23

# Continued, in another order:
EC50 (Cavia porcellus [2]),Compound,Intrinsic activity (Cavia porcellus [1])
16 µM,COc1cc(-c2cccnc2)cc2c(C)cc(O)nc12,0.81
0.75 µM,Oc1ccc2cc(-c3cccnc3)cc(O)c2n1,0.72
5 µM,COc1cc(-c2ccncc2)cc2ccc(O)nc12,0.88
7 µM,COc1cc(-c2ccncc2)cc2c(C)cc(O)nc12,0.5
6.4 µM,COc1cc(-c2ccccn2)cc2c1NC(=O)CC2,0.71
0.52 µM,Oc1ccc2cc(-c3cccnc3)ccc2n1,0.67
4.85 µM,COc1cc(-c2ccccn2)cc2c(C)cc(O)nc12,0.74
34 µM,COc1cc(-c2cccnc2)cc2c1NC(=O)CC2,0.68
1.3 µM,O=C1CCc2cc(-c3cccnc3)ccc2N1,0.67
6.5 µM,COc1cc(-c2ccncc2)cc2c1NC(=O)CC2,0.68
0.28 µM,Oc1ccc2cc(-c3cccnc3)cc(Cl)c2n1,0.68
14 µM,O=C1CCc2cc(-c3ccncc3)ccc2N1,0.56
110 µM,Cn1c(=O)ccc2cc(-c3cccnc3)ccc21,0.33
8.3 µM,Oc1ccc2ccc(-c3cccnc3)cc2n1,0.67
22 µM,O=c1ccc2cc(-c3cccnc3)ccc2n1CCN1CCOCC1,0.58
6.5 µM,COc1cc(-c2cccnc2)cc2ccc(O)nc12,0.57
2.55 µM,O=C1CCc2cc(-c3ccccn3)ccc2N1,0.29
